# Measured values from ChEMBL document CHEMBL1156235, “A novel class of antihyperlipidemic agents with low density lipoprotein receptor up-regulation via the adaptor protein autosomal recessive hypercholesterolemia” (J Med Chem, 2010).
# The source made the active and inactive calls. The calls are words filed in the database; no cut-off is given here.
# Legend:
# [1] = Solubility in phosphate buffer at pH 7.4 by HPLC analysis; assay type: physicochemical
# Outline: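 Solubility in phosphate buffer was measured at room temperature, with the dissolved amount quantified by HPLC.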
# [2] = test system: HepG2; test: Upregulation of LDL receptor expression in human HepG2 cells assessed as DiI-LDL uptake after 19 hrs; assay type: functional; conditions: HepG2, 19 h
# Outline: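 HepG2 cells were grown 2-3 days in DMEM/F-12 with 10% FBS, then given compound in medium with 10% delipoprotein serum for 19 h at 37 °C. DiI-labelled human LDL was then added for 5 h, with 30-50-fold unlabelled LDL defining nonspecific uptake. Specific fluorescence per protein is expressed as % of control. EC25 is the concentration giving 25% up-regulation (n = 1).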
# [3] = target: T1, Sterol O-acyltransferase 1 (Rattus norvegicus, UniProt O70536); test: Inhibition of rat macrophages ACAT
# T1 sequence (O70536 whole entry): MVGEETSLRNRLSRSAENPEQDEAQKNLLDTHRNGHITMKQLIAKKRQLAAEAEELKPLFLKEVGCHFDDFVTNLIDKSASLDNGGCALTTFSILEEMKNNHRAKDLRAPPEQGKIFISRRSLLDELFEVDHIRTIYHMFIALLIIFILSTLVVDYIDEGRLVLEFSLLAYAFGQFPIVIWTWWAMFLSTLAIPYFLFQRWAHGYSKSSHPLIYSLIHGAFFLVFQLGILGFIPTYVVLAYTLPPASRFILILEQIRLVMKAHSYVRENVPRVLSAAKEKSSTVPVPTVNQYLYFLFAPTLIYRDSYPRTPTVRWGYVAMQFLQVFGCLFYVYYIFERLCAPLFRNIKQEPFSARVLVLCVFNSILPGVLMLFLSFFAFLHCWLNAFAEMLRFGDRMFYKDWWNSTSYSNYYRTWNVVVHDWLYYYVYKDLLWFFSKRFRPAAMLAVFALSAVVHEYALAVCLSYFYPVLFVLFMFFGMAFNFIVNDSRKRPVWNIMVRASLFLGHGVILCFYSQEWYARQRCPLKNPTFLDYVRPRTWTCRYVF
# Outline: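 ACAT was taken from rat macrophages, and inhibition was measured once (n = 1).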
# [4] = Cmax in hamster at 10 mg/kg; assay type: ADME, organism-based; design: dose 10 mg/kg; conditions: cricetinae, in vivo
# Outline: (§1)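 Male hamsters received a single oral dose of 10 mg/kg as the sodium salt, and serum drug concentration was followed over time. Values are mean ± SEM, n = 3.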
# [5] = AUC (0 to 360 mins) in hamster at 10 mg/kg; assay type: ADME, organism-based; design: time < 6 hr, dose 10 mg/kg; conditions: cricetinae, plasma; outline: as §1
# [6] = test system: HepG2; test: Increase of [125I]LDL cholesterol degradation in human HepG2 cells at 1 uM; assay type: functional
# [7] = test system: Hamster; test: Antihyperlipidemic activity in high-cholesterol diet fed hamster model assessed as reduction of plasma total LDL cholesterol level at 3 mg/kg, po administered qd for 7 days; assay type: functional, Cricetinae; design: scale not given: the % may be the effect or the level left
# Outline: (§2)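 Hamsters fed a rich diet for 1 week were dosed orally by gavage once daily for 1 week. Plasma total cholesterol and LDL-C were then measured. Values are mean ± SEM.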
# [8] = test system: Hamster; test: Antihyperlipidemic activity in high-cholesterol diet fed hamster model assessed as reduction of plasma total cholesterol level at 3 mg/kg, po administered qd for 7 days; assay type: functional, Cricetinae; design: scale not given: the % may be the effect or the level left; outline: as §2
# [9] = test system: Hamster; test: Antihyperlipidemic activity in high-cholesterol diet fed hamster model assessed as reduction of plasma total LDL cholesterol level at 1 mg/kg, po administered qd for 7 days; assay type: functional, Cricetinae; design: scale not given: the % may be the effect or the level left; outline: as §2
# [10] = test system: Hamster; test: Antihyperlipidemic activity in high-cholesterol diet fed hamster model assessed as reduction of plasma total LDL cholesterol level at 10 mg/kg, po administered qd for 7 days; assay type: functional, Cricetinae; design: scale not given: the % may be the effect or the level left; outline: as §2
# [11] = test system: HepG2; test: Increase of [125I]LDL cholesterol degradation in human HepG2 cells at 0.01 uM; assay type: functional
# [12] = test system: Hamster; test: Antihyperlipidemic activity in high-cholesterol diet fed hamster model assessed as reduction of plasma total cholesterol level at 10 mg/kg, po administered qd for 7 days; assay type: functional, Cricetinae; design: scale not given: the % may be the effect or the level left; outline: as §2
# [13] = test system: HepG2; test: Increase of [125I]LDL cholesterol degradation in human HepG2 cells at 0.1 uM; assay type: functional
# [14] = test system: Hamster; test: Antihyperlipidemic activity in high-cholesterol diet fed hamster model assessed as reduction of plasma total cholesterol level at 1 mg/kg, po administered qd for 7 days; assay type: functional, Cricetinae; design: scale not given: the % may be the effect or the level left; outline: as §2
# [15] = test system: Hamster; test: Antihyperlipidemic activity in high-cholesterol diet fed po dosed hamster model assessed as reduction of plasma total LDL cholesterol level administered qd for 7 days; assay type: functional, organism-based; conditions: Cricetinae; outline: as §2
# [16] = test system: Hamster; test: Antihyperlipidemic activity in high-cholesterol diet fed po dosed hamster model assessed as reduction of plasma total cholesterol level administered qd for 7 days; assay type: functional, organism-based; conditions: Cricetinae; outline: as §2
# [17] = test system: HepG2; test: Upregulation of LDL receptor expression in human HepG2 cells at 1 uM in presence of ARH-specific siRNA; assay type: functional, cell-based
# [18] = test system: HepG2; test: Increase of [125I]LDL cholesterol degradation in human HepG2 cells; assay type: functional, cell-based
# [19] = test system: Hamster; test: Antihyperlipidemic activity in high-cholesterol diet fed hamster model assessed as reduction of plasma total LDL cholesterol level at 30 mg/kg, po administered qd for 7 days; assay type: functional, Cricetinae; design: scale not given: the % may be the effect or the level left; outline: as §2
# [20] = test system: Hamster; test: Antihyperlipidemic activity in high-cholesterol diet fed hamster model assessed as reduction of plasma total cholesterol level at 30 mg/kg, po administered qd for 7 days; assay type: functional, Cricetinae; design: scale not given: the % may be the effect or the level left; outline: as §2
Compound,solubility [1],EC25 [2],IC50 [3],other results
CCOc1cccc(C2(C(=O)NS(=O)(=O)Oc3c(C(C)C)cccc3C(C)C)CCN(c3ncccn3)CC2)c1,69 µg/mL,3.1 µM,,
COc1cccc(C2(C(=O)NS(=O)(=O)Nc3c(C(C)C)cccc3C(C)C)CCN(c3ccccc3OC)CC2)c1,,> 10 µM,> 1 µM,
COc1cccc(C2(C(=O)NS(=O)(=O)Oc3ccccc3)CCN(c3ccccc3OC)CC2)c1,,> 10 µM,> 1 µM,
COc1cccc(C2(C(=O)NS(=O)(=O)Oc3c(C(C)C)cccc3C(C)C)CCN(c3ccccc3)CC2)c1,180 µg/mL,1.52 µM,> 1 µM,
COc1cccc(C2(C(=O)[N-]S(=O)(=O)Oc3c(C(C)C)cccc3C(C)C)CCN(c3ncccn3)CC2)c1.[Na+],230 µg/mL,,,Cmax [4]: 290 ng/mL; AUC(0-t) at 6 h [5]: 1090 ng·h/mL
CC(C)c1cccc(C(C)C)c1OS(=O)(=O)NC(=O)C1(c2cccc(OCCO)c2)CCN(c2ncccn2)CC1,> 200 µg/mL,1.5 µM,,
COc1cccc(C2(C(=O)NS(=O)(=O)Oc3c(C(C)C)cccc3C(C)C)CCN(c3nccc(C)n3)CC2)c1,200 µg/mL,0.5 µM,> 1 µM,
COc1cccc(C2(C(=O)NS(=O)(=O)Oc3c(C(C)C)cccc3C(C)C)CCN(c3ncccn3)CC2)c1 [listing 1 of 2 here],,0.047 µM,> 1 µM,Activity [6]: 140%; Activity [7]: -27%; Activity [8]: -12%; Activity [9]: -24%; Activity [10]: -38%; Activity [11]: 119%; Activity [12]: -17%; Activity [13]: 136%; Activity [14]: -8%
COc1cccc(C2(C(=O)NS(=O)(=O)Oc3c(C(C)C)cccc3C(C)C)CCN(c3ncccc3OC)CC2)c1,,> 10 µM,> 1 µM,
COc1cccc(C2(C(=O)NS(=O)(=O)Oc3c(C(C)C)cccc3C(C)C)CCN(c3ncc(Br)cn3)CC2)c1,< 0.1 µg/mL,0.61 µM,> 1 µM,
CCCc1ccccc1OS(=O)(=O)NC(=O)C1(c2cccc(OC)c2)CCN(c2ccccc2OC)CC1,,4.07 µM,> 1 µM,
COc1cccc(C2(C(=O)NS(=O)(=O)Oc3c(C(C)C)cccc3C(C)C)CCN(c3nccc(C(F)(F)F)n3)CC2)c1,,> 10 µM,> 1 µM,
COc1cccc(C2(C(=O)NS(=O)(=O)Oc3c(C(C)C)cccc3C(C)C)CCN(c3ccccc3OC)CC2)c1 [listing 1 of 2 here],,,,Activity [15]: Dose-dependent effect; Activity [16]: Dose-dependent effect
COc1cccc(C2(C(=O)N(C)S(=O)(=O)Oc3c(C(C)C)cccc3C(C)C)CCN(c3ncccn3)CC2)c1,< 0.3 µg/mL,> 10 µM,> 1 µM,
COc1cccc(C2(C(=O)NS(=O)(=O)Oc3c(C(C)C)cccc3C(C)C)CCN(c3nc4ccccc4s3)CC2)c1,3 µg/mL,0.26 µM,> 1 µM,
CCCOc1cccc(C2(C(=O)NS(=O)(=O)Oc3c(C(C)C)cccc3C(C)C)CCN(c3ncccn3)CC2)c1,< 0.3 µg/mL,> 10 µM,,
CCCc1cnc(N2CCC(C(=O)NS(=O)(=O)Oc3c(C(C)C)cccc3C(C)C)(c3cccc(OC)c3)CC2)nc1,,> 10 µM,> 1 µM,

Compound,solubility [1],EC25 [2],IC50 [3],other results
COc1cccc(C2(C(=O)NS(=O)(=O)Oc3c(C(C)C)cccc3C(C)C)CCN(c3ccccc3OC)CC2)c1.Cl,,,,Cmax [4]: 300 ng/mL; AUC(0-t) at 6 h [5]: 690 ng·h/mL
COc1cccc(C2(C(=O)NS(=O)(=O)Oc3ccccc3C3CCCC3)CCN(c3ccccc3OC)CC2)c1,,0.69 µM,> 1 µM,
CC(C)c1cccc(C(C)C)c1OS(=O)(=O)NC(=O)C1(c2cccc(OCCCO)c2)CCN(c2ncccn2)CC1,> 200 µg/mL,> 10 µM,,
COc1cccc(C2(C(=O)NS(=O)(=O)Oc3ccccc3C)CCN(c3ccccc3OC)CC2)c1,,3.88 µM,> 1 µM,
COc1cccc(C2(C(=O)NS(=O)(=O)Oc3c(C(C)C)cccc3C(C)C)CCN(C)CC2)c1,,> 10 µM,> 1 µM,
COc1cccc(C2(C(=O)NS(=O)(=O)Oc3c(C(C)C)cccc3C(C)C)CCN(c3ncccn3)CC2)c1 [listing 2 of 2 here],,,,Activity [17]: inactive; Activity [15]: Dose-dependent effect; Activity [16]: Dose-dependent effect; Activity [18]: Dose-dependent effect
COc1cccc(C2(C(=O)NS(=O)(=O)Oc3c(C(C)C)cccc3C(C)C)CCN(c3ccccc3OC)CC2)c1 [listing 2 of 2 here],,0.37 µM,0.33 µM,Cmax [4]: 13 ng/mL; Activity [10]: -18%; Activity [19]: -25%; Activity [12]: -10%; Activity [20]: -17%
COc1cccc(C2(C(=O)[N-]S(=O)(=O)Oc3c(C(C)C)cccc3C(C)C)CCN(c3ccccc3OC)CC2)c1.[Na+],,,,Cmax [4]: 420 ng/mL; AUC(0-t) at 6 h [5]: 1160 ng·h/mL
COc1cccc(C2(C(=O)NS(=O)(=O)Oc3c(C(C)C)cccc3C(C)C)CCNCC2)c1,,> 10 µM,> 1 µM,
COc1cccc(C2(C(=O)Nc3c(C(C)C)cccc3C(C)C)CCN(c3ccccc3OC)CC2)c1,,> 10 µM,> 1 µM,
CC(C)c1c(C(=O)Nc2ccccc2)c(-c2ccccc2)c(-c2ccc(F)cc2)n1CC[C@@H](O)C[C@@H](O)CC(=O)O,,,,Activity [17]: Active
COc1cccc(C2(C(=O)NS(=O)(=O)Oc3c(C)cccc3C)CCN(c3ccccc3OC)CC2)c1,,> 10 µM,0.41 µM,
COc1cccc(C2(C(=O)NS(=O)(=O)Oc3c(C(C)C)cccc3C(C)C)CCN(C(=O)c3ccccc3)CC2)c1,,> 10 µM,> 1 µM,
CC(C)c1cccc(C(C)C)c1OS(=O)(=O)NC(=O)C1(c2cccc(O)c2)CCN(c2ncccn2)CC1,200 µg/mL,> 10 µM,,
COc1cccc(C2(C(=O)NS(=O)(=O)Oc3c(C(C)C)cccc3C(C)C)CCN(C(C)=O)CC2)c1,,> 10 µM,> 1 µM,
CCCCn1c(=O)c(NC(=O)Nc2c(C(C)C)cc(N)cc2C(C)C)c(-c2cccc(OCCCO)c2)c2cccnc21.Cl.O,,0.49 µM,0.031 µM,Activity [10]: -31%; Activity [12]: -29%
